Screening data from PubChem BioAssay.
A selection: hits, their analogues and other compounds. The true share with any hit is near 3.5%.
MrgX1 allo act – human MrgX1 positive allosteric modulation, primary screen; Q96LB2; MrgX1-HEK293, Fluo-4 calcium flux, FDSS; stronger effect = higher value; B-score at 10 µM; actives 0.63% (n = 310,000); AID 588675;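 active = plate-corrected calcium response at least 3 library SD above typical, normal starting fluorescence, not activating the receptor alone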;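 also: compound read alongside a low EC10 to EC30 dose of BAM8-22 agonist; peak minus trough fluorescence over baseline measured at the second addition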
Target sequence (Q96LB2 whole entry, looked up): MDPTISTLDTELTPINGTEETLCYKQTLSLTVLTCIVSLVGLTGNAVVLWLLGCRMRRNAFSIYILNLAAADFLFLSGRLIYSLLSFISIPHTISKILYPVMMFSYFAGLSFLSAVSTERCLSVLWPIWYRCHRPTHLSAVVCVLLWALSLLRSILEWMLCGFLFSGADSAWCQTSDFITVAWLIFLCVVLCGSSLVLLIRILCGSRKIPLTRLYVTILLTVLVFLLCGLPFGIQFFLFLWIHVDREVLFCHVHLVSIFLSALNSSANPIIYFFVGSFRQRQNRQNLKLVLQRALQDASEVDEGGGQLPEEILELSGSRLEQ
MrgX1 ag – agonists of human MrgX1 receptor; MrgX1-HEK293 cells, Fluo-4 calcium fluorescence, agonist mode; stronger effect = higher value; B-score at 10 µM; actives 0.44% (n = 310,000); AID 588627;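 active = calcium response B-score plate-corrected fluorescence ratio at least 3 library SD, with starting fluorescence B-score inside 5 SD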
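times = overnight plating, then 30 min 37 °C plus 30 min room-temperature dye loading | assay system = stable human MrgX1 HEK293 cell line | input = fifteen thousand cells per well | signal = kinetic calcium dye fluorescence, Fluo-4 NW | dosing = compound delivered in addition one of three | read-out = B-scored fluorescence response ratio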
RGS4 act – RGS4 potentiation or activation; B-score at 10 µM; HEK293 M3R/inducible RGS4, carbachol calcium flux Fluo4; stronger effect = lower value; AID 463111; actives 0.92% (n = 310,000);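 active = B-score of the integrated calcium signal more than 4 SD below the library mean, with starting fluorescence not abnormally high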;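 also: negative B-score means reduced calcium response which marks RGS4 activation or potentiation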
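Assay system: Inducible-RGS4 HEK293 cells carrying M3 receptor | Schedule: Compound preincubation 20 min at room temperature before agonist | Signal: Kinetic calcium fluorescence imaging with Fluo4-AM dye, 2 µM | Read-out basis: B score from integrated fluorescence ratio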
MrgX1 antagonist – human MrgX1 receptor antagonism, primary screen; Q96LB2; MRGX1-HEK293 calcium flux, Fluo-4, BAM8-22 antagonism; stronger effect = lower value; B-score at 10 µM; actives 1.3% (n = 310,000); AID 588676;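 active = calcium-response B-score plate-corrected more than 3 library SD below zero, starting fluorescence within 5 deviations, no agonist response on first addition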;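 also: peak minus trough fluorescence over baseline after final BAM8-22 challenge near maximal dose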
RGS4 inh – human RGS4 inhibition; P49798; HEK293 M3R/RGS4 inducible, Fluo-4 calcium flux; stronger effect = higher value; triggered by carbachol at its EC20; B-score at 10 µM; actives 0.45% (n = 310,000); AID 463165;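 active = B-score, a plate-corrected calcium signal, over three deviations above library mean, with baseline fluorescence within five deviations of library mean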;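 also: RGS4 expression induced by doxycycline in cells with stable M3 receptor; B-score is computed from the integrated fluorescence ratio over baseline after carbachol; higher B-score means a larger calcium signal and so more RGS4 inhibition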
Target sequence (P49798 whole entry, looked up): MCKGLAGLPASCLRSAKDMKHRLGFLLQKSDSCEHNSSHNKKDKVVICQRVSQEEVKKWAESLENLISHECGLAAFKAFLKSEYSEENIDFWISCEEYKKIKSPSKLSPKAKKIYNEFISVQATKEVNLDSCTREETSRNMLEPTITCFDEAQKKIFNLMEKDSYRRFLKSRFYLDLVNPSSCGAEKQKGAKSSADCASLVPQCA
MrgX1 PAM conf – confirmation of human MrgX1 receptor positive allosteric modulators. shares compounds with MrgX1 allo act. MrgX1-HEK293, Fluo-4 calcium fluorescence, FDSS. activation (ratio percentage), % at 10 µM. actives 13% (n = 1,200);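 active = ratio at least 3 SD above the weak peptide control, stable starting fluorescence, no direct agonism earlier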;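 also: compound followed by low BAM8-22 agonist challenge near EC20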
HEK293 Ca flux – counter-screen for MrgX1 antagonists: effect in parental HEK293 cells; fluorescence ratio F(max-min)/F0 at 10 µM; Fluo-4 calcium fluorescence, FDSS; shares compounds with MrgX1 antagonist; actives 2% (n = 4,000); AID 624111;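 active = duplicate-averaged calcium fluorescence ratio at least three times the standard deviation of buffer wells, a nonspecific response in parental cells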
HEK293 Ca counter – counter-screen for MrgX1 allosteric activators: effect in parental HEK293 cells | shares compounds with MrgX1 antagonist | parental HEK293 calcium flux, Fluo-4 fluorescence ratio; stronger effect = higher value | fluorescence ratio F(max-min)/F0 at 10 µM | actives 0.4% (n = 4,000) | AID 624114;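 active = calcium fluorescence ratio, averaged over duplicates, at least 3 SD of the buffer-well ratio, meaning a nonspecific response in receptor-free cells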;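 also: untransfected parental HEK293 lacking MrgX1 used as counterscreen for MrgX1 allosteric activators; fluorescence change taken during the second addition on a kinetic imager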
HEK293 Ca cntr2 – counter-screen for MrgX1 activators: effect in parental HEK293 cells; shares compounds with MrgX1 antagonist; Fluo-4 calcium fluorescence (FDSS); stronger effect = higher value; fluorescence ratio F(max-min)/F0 at 10 µM; actives 8.7% (n = 4,000);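 active = calcium fluorescence ratio at least three times the spread of buffer wells, meaning a non-specific response in parental cells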
An asterisk follows results filed as active; i = inactive; nt = no result shown.

SMILES	MrgX1 allo act	MrgX1 ag	RGS4 act	MrgX1 antagonist	RGS4 inh	MrgX1 PAM conf	HEK293 Ca flux	HEK293 Ca counter	HEK293 Ca cntr2
Cc1ccc(NC(=O)N2CCCC2C(=O)NCC2CCCCC2)cc1 (stereo not given)	10*	i	i	i	i	i	i	i	i
Cc1cccc(CCNC(=O)C2CCN(S(=O)(=O)c3ccccc3)CC2)c1	11*	i	i	i	i	i	i	i	i
CCOC(=O)Cc1csc(NC(=O)COc2ccccc2OC)n1	12*	i	i	i	i	i	i	i	i
Cc1ccc(C)c(NC(=O)Cn2nnc(C(=O)NCc3cccs3)c2N)c1	i	i	i	i	i	nt	nt	nt	nt
CC(=O)c1ccc(OCC(=O)NCc2ccc(F)cc2)cc1	i	i	i	i	i	nt	nt	nt	nt
O=C(NCCCNC(=O)c1ccc(-c2cccc(Cl)c2)o1)c1cnccn1	13*	i	i	i	i	i	i	i	i
CC(C)N(C(C)C)S(=O)(=O)c1ccc(N2CCc3ccccc3C2)nc1	8.4*	i	-7.1*	i	i	i	i	i	i
NC(N)=NS(=O)(=O)c1ccc(NC(=S)NC(=O)c2sc3ccccc3c2Cl)cc1	i	i	i	i	i	nt	nt	nt	nt
O=C(CN1CCN(c2ccccn2)CC1)N1c2ccccc2Sc2ccc(C(F)(F)F)cc21	i	i	i	i	i	nt	nt	nt	nt
Cc1ccc2nc(-c3cccc(Br)c3)cc(C(=O)NC3=NCCS3)c2c1	31*	i	i	i	i	i	i	i	i
CCOc1ccc(OCC(=O)OCC(=O)N(CC(C)C)c2c(N)n(Cc3ccccc3)c(=O)[nH]c2=O)cc1	i	i	i	i	i	nt	nt	nt	nt
Cc1nc2cc(Cl)ccc2n1-c1ccccc1	16*	i	i	i	i	i	i	i	i
O=[N+]([O-])c1ccccc1SN(Cc1ccccc1)c1ccccn1	i	i	i	i	i	nt	nt	nt	nt
CN(C)CCn1c(=S)[nH]c2ncccc2c1=O	13*	i	i	i	i	i	i	i	i
N#Cc1c(-c2ccccc2)cc(-c2ccccc2)nc1SCC(=O)NCC(=O)O	19*	i	i	i	i	i	i	i	i
CCOc1cccc(NC(=O)CSc2nncn2N)c1	7.4*	i	i	i	i	i	i	i	i
O=C(Nc1ccccc1N1CCOCC1)c1cc2ccccc2o1	i	i	i	i	i	nt	nt	nt	nt
CC(C)(C)c1cc(N)n2nc(C(C)(C)C)cc2n1	7.7*	i	i	i	i	i	i	i	i
COCCN1C(=O)/C(=C/c2ccc(N3CCCC3)cc2C)SC1=S	19*	i	i	i	i	i	0.13*	i	48*
Cc1ccc(-c2csc(NC(=O)c3ccccc3Cl)c2C(=O)O)cc1	6.6*	i	i	i	i	i	i	i	i
O=C(CN(C1CCCCC1)C1CCCCC1)N1CCc2ccccc2C1	8.8*	i	i	i	i	i	i	i	i
Cc1ccnc(NC(=O)c2ccc3[nH]c(=O)c(=O)[nH]c3c2)c1	i	i	i	i	i	nt	nt	nt	nt
CC(CNC(=O)CN1C(=O)c2cccnc2Oc2ccc(Cl)cc21)c1ccccc1 (stereo not given)	12*	i	i	i	i	i	i	i	i
O=C(N/N=C/c1ccc(F)cc1)c1cc(-c2ccco2)nc2ccccc12	i	i	i	i	i	nt	nt	nt	nt
